The source of these data is PMC12814486 (Bioorganic & medicinal chemistry, 2025).

In one data set the target is Delta opioid (DOR) (Homo sapiens, UniProt P41143). The experiment in a line: NIMH PDSP binding screen. The settings on record: read-out: Inhibition (%) Delta opioid (DOR).
The next data set addresses 5-HT2A (Homo sapiens, UniProt P28223). The experiment in a line: NIMH PDSP binding screen. The settings on record: read-out: Inhibition (%) 5-HT2A.
The nature of data set [1]: Microsomal stability assay in liver microsomes. The format is in vitro ADME. The settings on record: mouse, pH 7.4. The method in brief:
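Test compound was taken from a 1 mM DMSO stock. It was preincubated 5 min at 37 °C with liver microsomes in 0.1 M phosphate buffer, pH 7.4. Reaction was started with an NADPH regenerating system (glucose-6-phosphate, NADPH, glucose-6-phosphate dehydrogenase, MgCl2) and quenched with methanol at 0, 10, 20, 30 and 60 min. Samples were centrifuged and read by LC-MS SIM as peak area ratio to internal standard. k = negative slope of ln ratio vs time; CLint = k/P (P = protein concentration). Duplicates or triplicates were averaged.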
(In general: Liver microsomes are vesicles of endoplasmic reticulum, rich in cytochrome P450 enzymes.)

The target in a further data set is 5-HT1D (Homo sapiens, UniProt P28221). The experiment in a line: NIMH PDSP binding screen. As to conditions: read-out: Inhibition (%) 5-HT1D.
Sequence of 5-HT1D (P28221 whole entry, species assumed): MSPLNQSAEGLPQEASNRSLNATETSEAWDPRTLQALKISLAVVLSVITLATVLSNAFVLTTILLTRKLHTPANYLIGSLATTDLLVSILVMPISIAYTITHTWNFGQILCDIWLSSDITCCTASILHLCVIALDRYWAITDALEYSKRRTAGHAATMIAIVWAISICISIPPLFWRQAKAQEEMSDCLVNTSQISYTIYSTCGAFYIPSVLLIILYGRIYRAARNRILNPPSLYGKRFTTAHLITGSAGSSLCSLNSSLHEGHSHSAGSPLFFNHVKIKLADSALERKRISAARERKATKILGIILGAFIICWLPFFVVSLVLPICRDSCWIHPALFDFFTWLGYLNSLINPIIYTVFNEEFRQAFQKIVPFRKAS
The target of the next data set is T1, mouse sEH (Mus musculus, UniProt P34914).
T1 sequence (P34914 1-554): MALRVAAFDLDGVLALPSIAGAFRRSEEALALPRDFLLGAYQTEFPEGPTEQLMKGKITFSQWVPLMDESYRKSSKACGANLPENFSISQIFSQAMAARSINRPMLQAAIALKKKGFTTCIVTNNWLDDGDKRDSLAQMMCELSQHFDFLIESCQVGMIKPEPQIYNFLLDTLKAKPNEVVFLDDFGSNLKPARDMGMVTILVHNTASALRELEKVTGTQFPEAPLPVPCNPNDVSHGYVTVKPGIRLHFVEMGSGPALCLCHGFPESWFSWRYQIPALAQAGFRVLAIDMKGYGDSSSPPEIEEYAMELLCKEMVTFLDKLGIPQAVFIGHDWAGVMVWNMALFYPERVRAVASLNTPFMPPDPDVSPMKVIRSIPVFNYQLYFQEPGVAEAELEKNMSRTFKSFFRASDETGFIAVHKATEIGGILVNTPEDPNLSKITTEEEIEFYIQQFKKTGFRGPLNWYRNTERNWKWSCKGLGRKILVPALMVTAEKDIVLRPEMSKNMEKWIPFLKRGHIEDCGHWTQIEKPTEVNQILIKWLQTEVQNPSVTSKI
As to the kind of experiment: sEH inhibition assay. The format is biochemical.

Another data set deals with T2, human sEH (Homo sapiens, UniProt P34913).
T2 sequence (P34913 1-555): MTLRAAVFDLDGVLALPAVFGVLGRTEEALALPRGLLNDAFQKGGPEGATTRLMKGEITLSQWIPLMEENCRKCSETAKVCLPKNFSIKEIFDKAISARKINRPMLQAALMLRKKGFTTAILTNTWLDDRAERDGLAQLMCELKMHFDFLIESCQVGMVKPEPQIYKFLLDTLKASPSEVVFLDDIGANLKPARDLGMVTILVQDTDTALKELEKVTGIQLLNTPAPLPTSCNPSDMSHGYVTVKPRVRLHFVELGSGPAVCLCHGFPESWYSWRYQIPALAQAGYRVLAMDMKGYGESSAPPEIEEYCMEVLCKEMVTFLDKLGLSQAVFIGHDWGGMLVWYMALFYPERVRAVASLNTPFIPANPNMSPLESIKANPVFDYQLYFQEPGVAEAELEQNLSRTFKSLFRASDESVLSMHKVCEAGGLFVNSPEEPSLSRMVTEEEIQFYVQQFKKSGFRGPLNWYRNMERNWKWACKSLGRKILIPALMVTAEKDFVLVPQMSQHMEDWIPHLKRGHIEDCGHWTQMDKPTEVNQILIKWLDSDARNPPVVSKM
As to the kind of experiment: sEH inhibition assay. The format is biochemical.

The target of the next data set is Mu opioid (MOR) (Homo sapiens, UniProt P35372). The experiment in a line: NIMH PDSP binding screen. The settings on record: read-out: Inhibition (%) Mu opioid (MOR).
Sequence of Mu opioid (MOR) (P35372 whole entry): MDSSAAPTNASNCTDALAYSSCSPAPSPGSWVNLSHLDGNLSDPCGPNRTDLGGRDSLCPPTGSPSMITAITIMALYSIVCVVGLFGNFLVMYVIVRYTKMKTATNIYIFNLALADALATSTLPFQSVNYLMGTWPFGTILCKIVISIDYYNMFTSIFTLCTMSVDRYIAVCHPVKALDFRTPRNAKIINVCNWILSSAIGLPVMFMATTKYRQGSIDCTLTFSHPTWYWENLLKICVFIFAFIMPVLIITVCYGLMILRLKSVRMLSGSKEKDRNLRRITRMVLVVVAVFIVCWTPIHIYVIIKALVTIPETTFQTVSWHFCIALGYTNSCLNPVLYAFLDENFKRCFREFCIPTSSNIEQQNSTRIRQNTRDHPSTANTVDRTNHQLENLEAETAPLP

Sequence of 5-HT2A (P28223 whole entry, species assumed): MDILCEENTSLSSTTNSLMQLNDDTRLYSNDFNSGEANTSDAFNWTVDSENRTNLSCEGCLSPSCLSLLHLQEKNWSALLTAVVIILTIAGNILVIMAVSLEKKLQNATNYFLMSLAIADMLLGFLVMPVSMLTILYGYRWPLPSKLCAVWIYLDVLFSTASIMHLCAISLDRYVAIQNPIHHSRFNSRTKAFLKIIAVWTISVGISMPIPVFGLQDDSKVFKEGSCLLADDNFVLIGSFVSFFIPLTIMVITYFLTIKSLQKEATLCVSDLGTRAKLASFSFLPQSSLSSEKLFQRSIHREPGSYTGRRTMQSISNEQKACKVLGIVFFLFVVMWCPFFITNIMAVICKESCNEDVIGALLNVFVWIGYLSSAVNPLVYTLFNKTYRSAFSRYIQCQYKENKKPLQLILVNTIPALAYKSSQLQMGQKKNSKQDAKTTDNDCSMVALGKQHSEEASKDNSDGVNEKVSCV
Sequence of Delta opioid (DOR) (P41143 whole entry): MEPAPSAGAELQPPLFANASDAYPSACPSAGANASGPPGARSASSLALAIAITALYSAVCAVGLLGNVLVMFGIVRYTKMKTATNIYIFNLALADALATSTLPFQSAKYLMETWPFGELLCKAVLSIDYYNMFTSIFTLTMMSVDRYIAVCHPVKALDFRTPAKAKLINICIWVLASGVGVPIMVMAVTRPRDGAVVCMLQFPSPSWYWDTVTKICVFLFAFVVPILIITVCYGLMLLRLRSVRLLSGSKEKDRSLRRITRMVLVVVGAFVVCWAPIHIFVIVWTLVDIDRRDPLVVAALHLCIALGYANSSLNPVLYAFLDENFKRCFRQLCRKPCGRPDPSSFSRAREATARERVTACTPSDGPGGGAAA

One may read the half-life as the time needed for the level to fall by half in the phase considered. A lower half-life goes with rapid decline. In general, microsomal CLint refers to the capacity of the preparation to metabolise the compound, expressed as a volume cleared per time. Higher therefore signals rapid turnover. As a reminder, the IC50 is the point on the concentration scale where inhibition reaches its midpoint. A lower IC50 goes with inhibition by little substance. In the case of `O=C(Nc1ccc(-c2cnc3ccccc3n2)cc1)C1CCN(S(=O)(=O)c2ccccc2Cl)CC1` [Compound 4m, 1-((2-chlorophenyl)sulfonyl)-N-(4-(quinoxalin-2-yl)phenyl)piperidine-4-carboxamide], the inhibition at 10 µM at Delta opioid (DOR) is -0.23 ± 11.9%; on 5-HT2A it was 1.96 ± 1.88%; on 5-HT1D, -8.07 ± 3.46%; at Mu opioid (MOR), -1 ± 1.63%. In data set [1], the half-life at 1 µM came to 32 min. In data set [1], this compound came in with an intrinsic clearance (microsomal CLint) at 1 µM of 42.8 µL/min/mg. For the same compound, the 50% inhibitory concentration (IC50) at mouse sEH amounted to 0.0391 µM; against human sEH, 0.0007 µM.
